Hits are enriched below; roughly 1.9% of the tested compounds scored in any of these assays.
CCR6 antag: antagonists of human CCR6 receptor; P51684; AID 493098; inhibition, % at 20 µM; 340,000 compounds, 0.49% hits; CHO-K1 CCR6 PathHunter beta-arrestin, luminescence, CCL20-stimulated;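 active = compounds whose inhibition of the agonist-driven luminescence signal at 20 µM reaches about 50%, limit read from the data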;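 also: cells stimulated with CCL20 at 14 nM final; plate controls were DMSO with CCL20 for no effect and DMSO without agonist for full effect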
H9c2 TAG inh: inhibitors of triacylglycerol accumulation. H9c2 cells, Nile Red lipid (TAG) fluorescence; cells loaded with 200 µM oleic acid. inhibition, % at 12.5 µM. 230,000 compounds, 0.66% hits;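 active = pattern-corrected inhibition of lipid staining of at least 50% with the nuclear-stain viability signal not falling by more than 50%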;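 also: 0% = DMSO wells and 100% = triacsin C control wells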
EBI2 antag: EBI2 (human) antagonism | 360,000 compounds, 0.81% hits | inhibition, % at 5 µM | P32249 | AID 651636 | EBI2 beta-arrestin recruitment, luminescence, 7a,25-OHC stimulated; in the data active = inhibition above about 38%;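 also: enzyme fragment complementation signal reports receptor beta-arrestin coupling in cells; 0% = agonist plus DMSO wells and 100% = wells without agonist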
APJ antag: APJ receptor antagonism. P35414. CHO-K1 APJ beta-arrestin complementation, luminescence. inhibition, % at 20 µM. 330,000 compounds, 0.32% hits;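 active = inhibition above about 40% at 20 µM, limit read from the data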;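 also: cells challenged with 10 nM apelin-13 agonist together with compound; plate controls were apelin-13 plus DMSO wells for no effect and DMSO wells lacking apelin-13 for full effect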
Target sequence (P35414 whole entry, looked up): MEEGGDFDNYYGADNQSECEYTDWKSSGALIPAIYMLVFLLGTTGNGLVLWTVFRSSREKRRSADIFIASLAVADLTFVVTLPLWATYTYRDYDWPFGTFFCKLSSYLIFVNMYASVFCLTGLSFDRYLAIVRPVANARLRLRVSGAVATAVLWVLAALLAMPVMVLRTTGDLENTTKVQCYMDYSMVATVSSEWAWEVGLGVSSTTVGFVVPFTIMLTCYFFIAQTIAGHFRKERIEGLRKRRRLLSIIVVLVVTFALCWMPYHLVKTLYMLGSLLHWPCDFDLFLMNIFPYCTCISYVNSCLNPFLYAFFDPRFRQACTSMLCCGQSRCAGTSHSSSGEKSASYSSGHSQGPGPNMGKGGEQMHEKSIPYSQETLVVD
APJ agonist: activates the human apelin receptor APJ; CHO-K1 APJ PathHunter beta-arrestin, luminescence; 0% DMSO wells, 100% apelin; 330,000 compounds, 0.11% hits; activation, % at 20 µM; P35414;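 active = activation more than six SD over the plate average, tested at 20 µM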;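 also: 0% = DMSO alone and 100% = apelin-13 at 10 nM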
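Test system – PathHunter CHO-K1 APJ (AGTRL-1) beta-arrestin reporter cells · Input – 1000 cells/well · Compound – single test compound dose, 20 µM final, 1% DMSO · Times – compound stimulation 90 min at 25 °C, detection 60 min · Technique – beta-gal luminescence · Read-out basis – APJ–arrestin association signal · Control set – negative DMSO alone, positive Apelin-13 at 10 nM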
CXCR6 inh: blocks human CXCR6 beta-arrestin recruitment; O00574; CHO-K1 PathHunter CXCR6 beta-arrestin, luminescence; inhibition, % at 20 µM; 360,000 compounds, 0.36% hits; AID 602244; in the data active = inhibition above about 34%, passing the limit was not always enough;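 also: antagonist mode with CXCL16 agonist at 10 nM final; 0% = 10 nM CXCL16 with DMSO and 100% = unstimulated wells without agonist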
Target sequence (O00574 whole entry, looked up): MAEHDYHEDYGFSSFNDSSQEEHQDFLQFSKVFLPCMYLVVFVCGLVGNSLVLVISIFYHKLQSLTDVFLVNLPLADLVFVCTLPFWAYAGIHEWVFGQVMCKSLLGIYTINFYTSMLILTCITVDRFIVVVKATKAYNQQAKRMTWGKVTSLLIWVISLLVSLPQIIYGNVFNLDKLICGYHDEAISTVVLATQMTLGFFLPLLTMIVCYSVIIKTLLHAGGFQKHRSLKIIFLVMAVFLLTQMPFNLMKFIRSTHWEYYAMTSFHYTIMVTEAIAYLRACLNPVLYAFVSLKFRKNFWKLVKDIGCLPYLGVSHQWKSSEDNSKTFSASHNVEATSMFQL
CXCR6 antag conf: CXCR6 antagonism confirmation, single concentration; shares compounds with CXCR6 inh; CHO-K1 CXCR6 PathHunter beta-arrestin, luminescence; inhibition, % at 20 µM; 700 compounds, 65% hits;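 active = mean inhibition over four retests above 40%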;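 also: receptor stimulated with 10 nM CXCL16 agonist; beta-galactosidase fragment complementation upon beta-arrestin recruitment to receptor; plate controls were CXCL16 plus DMSO for no effect and DMSO without CXCL16 for full effect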
TAG conf: triacylglycerol accumulation inhibition, confirmation. inhibition, % at 12.5 µM. shares compounds with H9c2 TAG inh. H9c2 lipid accumulation, Nile Red fluorescence; cells loaded with 200 µM oleic acid. 990 compounds, 71% hits;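 active = mean inhibition across replicates of 40% or more; inactive = mean inhibition below 40%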;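 also: plate controls were DMSO only wells for no effect and Triacsin C treated wells for full effect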
EBI2 conf: EBI2 (human) antagonism, single concentration confirmation; 2,400 compounds, 29% hits; EBI2 beta-arrestin luminescence, 7a,25-OHC antagonism; inhibition, % at 5 µM; AID 651997; shares compounds with EBI2 antag;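 active = inhibition of at least 50%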
EBI2 ag: activates EBI2, counter-screen for EBI2 antagonists. shares compounds with EBI2 antag. 2,400 tested, under 10 active. EBI2-expressing cells, agonist mode, luminescence, 60 min; 0% vehicle, 100% 7α,25-dihydroxycholesterol control. activation, % at 5 µM;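 active = activation of at least 50%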
bGal counter: beta-galactosidase inhibition counter-screen | shares compounds with EBI2 antag | purified beta-galactosidase, luminescent Galacton Star, 15 min | inhibition, % at 5 µM | 2,400 compounds, 1% hits;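 active = replicate-average signal at least 3 plate SD below neutral wells, shown as high inhibition, flagging enzyme-inhibiting false positives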;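 also: 0% = DMSO wells with enzyme and 100% = wells lacking enzyme; higher means stronger loss of beta-gal luminescence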
* marks the source's active call; other numbers are inactive results; . = no result given.

SMILES	CCR6 antag	H9c2 TAG inh	EBI2 antag	APJ antag	APJ agonist	CXCR6 inh	TAG conf	others
COC(=O)c1cc(C)nc(Nc2nc(C(N)Cc3ccc(Cl)cc3)cs2)n1 (centres undefined)	.	13	-9	.	.	-5	.
O=[N+]([O-])c1ccc(N/N=C/c2sc(N3CCOCC3)nc2-c2ccccc2)c(S(=O)(=O)Nc2ccc(Cl)cc2)c1	83*	.	51*	.	.	52*	.	CXCR6 antag conf=62*;EBI2 conf=30;EBI2 ag=-1;bGal counter=13
Cc1ccc(-c2nn(-c3ccccc3)cc2CSC(=N)N)cc1	26	53*	-11	10	-3	4	109*
COc1cccc(Nc2nnc(SCc3cc([N+](=O)[O-])cc4c3OCOC4)s2)c1	1	53*	14	7	0	13	42*
COc1cccc(/C=C/C(=O)NNC(=O)c2ccccc2)c1OC	4	-5	-2	4	-2	2	.
C=CCN1C(=O)/C(=C2/Sc3ccccc3N2C)SC1=Nc1ccccc1C	0	61*	9	-1	1	4	39
CCOC(=O)c1c(NC(=O)c2cccc(N3C(=O)CCC3=O)c2)sc(C)c1C	1	.	-11	-10	1	6	.
Cc1ccc(O)c(C(=O)CC(=O)c2ccc(Cl)cc2)c1	65*	.	-2	.	.	42*	.	CXCR6 antag conf=45*
COc1cc(-c2cc(NC=O)c3ncc(-c4cccc(C(=O)N(C)C)c4)n3c2)cc(OC)c1OC	.	58*	7	.	.	6	72*
O=C1/C(=N\S(=O)(=O)c2cccs2)C([n+]2ccc(CCCc3ccccc3)cc2)=C([O-])c2ccccc21	-10	16	3	-24	3	-17	.
CC1(C(=O)NCc2cccs2)Cc2c(-c3ccc4c(c3)OCO4)ccnc2O1 (centres undefined)	.	54*	-10	.	.	3	52*
Cn1nnnc1Sc1ncnc2scc(-c3cccc(S(C)(=O)=O)c3)c12	5	60*	4	-9	1	-1	57*
CC1(C)Cc2nc3sc4c(SCC(=O)NCc5ccco5)ncnc4c3cc2CO1	27	54*	8	-15	-4	-5	47*
COc1ccc(-n2ncc(C(C)NS(=O)(=O)c3ccc(C)s3)c2C)cc1 (centres undefined)	17	.	-1	10	-4	-2	.
COc1cc(OC)c2c(-c3ccccc3)cc(=O)oc2c1C(CCN1CCCCC1)c1ccc(N(C)C)cc1 (centres undefined)	7	68*	-7	20	5	-6	55*
COCCNC(=S)N1CCC2CC1c1c(Cl)cccc12 (centres undefined)	.	-2	6	.	.	-3	.
CN(C)CCCN(C(=O)c1ccc(S(=O)(=O)N2CCc3ccccc32)cc1)c1nc2ccc(F)cc2s1	19	-10	-1	-4	2	0	.
COc1cc2c(c(OC)c1OC)-c1ccc(SC)c(=O)cc1C(NC=O)CC2 (centres undefined)	9	69*	-15	.	.	6	47*
COc1cc(NC(=O)c2ccco2)c(OC)cc1NC(=O)CCC(=O)Nc1cccc(C)c1C	-10	56*	-3	5	-4	-5	52*
Cc1nn(-c2cc(N3CCCCC3)ccc2[N+](=O)[O-])c(=O)c2ccccc12	28	.	12	24	-5	17	.
O=[N+]([O-])c1ccc(Nc2nc(N/N=C\c3ccc4c(c3)OCO4)nc(N3CCCCC3)n2)cc1	14	66*	22	4	0	-6	37
CCC1=Nc2cc(C(=O)NCCCOC)ccc2Sc2ccccc21	-2	61*	-6	7	-6	1	45*
COc1ccc(S(=O)(=O)N2N=C(C)Oc3ccccc3C2=O)cc1	0	63*	-4	-3	1	-6	54*
C[C@@H](C(=O)Nc1ccc2ccccc2c1)[C@H]1C[C@]1(C)[C@H](NS(=O)(=O)c1ccccc1)c1ccccc1	10	.	.	-8	-7	.	.
COc1cc(/C=N/NC(=O)Nc2cccc3nsnc23)cc(OC)c1OC	-19	.	-4	.	.	1	.
SMILES	CCR6 antag	H9c2 TAG inh	EBI2 antag	APJ antag	APJ agonist	CXCR6 inh	TAG conf	others
COc1cccc(OC)c1C(=O)NC(=S)N1CCCCC1c1cccnc1 (centres undefined)	-5	.	2	-52	-4	3	.
NNC(=O)CCN1CCCCC1	-14	83*	-15	-5	-5	-9	3
Cc1cc(-n2c(C)cc(C(=O)CSc3nc4ccccc4c(=O)n3Cc3ccco3)c2C)no1	20	55*	38	4	0	4	21
CCOC(=O)C(CC)c1cc2n(c(=O)c1C#N)CCC21OCCO1 (centres undefined)	.	.	-2	.	.	-2	.
Oc1ccc(Cl)cc1N=Cc1sc2ccccc2c1Cl	3	5	-10	.	.	-14	.
Cc1ccccc1NS(=O)(=O)c1cccc(-c2nnc(-c3ccccc3)o2)c1	11	.	5	3	-4	10	.
CCOc1ccc(-c2nnc(SCC(=O)O)n2Cc2ccccc2)cc1	-12	.	-8	7	-2	2	.
O=c1c2oc3ccccc3c2ncn1Cc1ccccc1Cl	-7	0	5	10	-6	-2	.
O=C(C[n+]1ccc(C(=O)c2ccccc2)cc1)Nc1cccc([N+](=O)[O-])c1	.	.	-13	.	.	-13	.
CCCn1nc(C(=O)N(C)CC(=O)Nc2ccc(OCC)c(OCC)c2)c2ccccc2c1=O	6	-4	-2	-12	-2	-1	.
Cc1ccc(-n2nc(C)c3c(C)c(CCC(=O)Nc4ccc(CN5CCCC5)cc4)c(C)nc32)cc1	52*	65*	14	-4	0	-10	59*
Cc1cc(C)cc(-n2c3ccc(NC(=O)Cc4cccc5ccccc45)cc3c(=O)n2C)c1	.	51*	-15	.	.	16	50*
